Data: ChEMBL document CHEMBL4138282, “An Anti-Inflammatory PPAR-γ Agonist from the Jellyfish-Derived Fungus Penicillium chrysogenum J08NF-4” (J Nat Prod, 2018)
Active and inactive are the calls of the source. No cut-off for these calls is given here.

How the values were obtained:
Format in all cases: cell-based
[1] = molecular target: T1, Peroxisome proliferator-activated receptor gamma (Mus musculus) (UniProt P37238); experiment: Agonist activity at PPARgamma in mouse RAW264.7 cells assessed as increase in protein expression level in nuclear fractions at 30 uM after 24 hrs by Western blot assay relative to control
T1 sequence (whole entry): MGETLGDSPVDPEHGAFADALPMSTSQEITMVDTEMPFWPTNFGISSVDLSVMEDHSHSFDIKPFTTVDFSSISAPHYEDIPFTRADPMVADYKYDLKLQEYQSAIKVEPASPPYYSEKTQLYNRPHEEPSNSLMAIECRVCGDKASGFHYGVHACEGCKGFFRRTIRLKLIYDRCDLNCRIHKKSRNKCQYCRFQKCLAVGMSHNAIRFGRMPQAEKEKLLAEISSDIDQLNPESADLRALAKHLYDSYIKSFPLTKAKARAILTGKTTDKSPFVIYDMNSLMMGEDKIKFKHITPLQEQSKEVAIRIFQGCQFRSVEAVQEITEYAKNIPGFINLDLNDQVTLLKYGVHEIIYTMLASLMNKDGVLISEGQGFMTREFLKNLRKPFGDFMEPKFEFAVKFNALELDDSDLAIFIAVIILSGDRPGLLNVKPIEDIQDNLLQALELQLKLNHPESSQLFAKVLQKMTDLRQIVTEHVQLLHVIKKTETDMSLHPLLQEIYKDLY
Outline: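 Treated RAW 264.7 cells at 10 or 30 μM for 24 h, with rosiglitazone 10 or 30 μM as comparator. Nuclear fractions isolated by NE-PER extraction, protein by BCA, PPAR-γ by Western blot normalized to nuclear TFIIB; three independent experiments.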

[2] = Cytotoxicity against rat Ac2F cells assessed as reduction in cell viability up to 50 uM after 24 hrs by WST assay
Outline: (§1)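 Cells in high-glucose DMEM/10% heat-inactivated FBS with penicillin-streptomycin at 37 °C, 5% CO2; seeded 12 h, then exposed to compound for 24 h. WST reagent 1 h at 37 °C, absorbance at 450 nm.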

RAW264.7 = experiment: Cytotoxicity against mouse RAW264.7 cells assessed as reduction in cell viability up to 50 uM after 24 hrs by WST assay; details: raw264.7, 24 h; outline: as §1
[3] = molecular target: T2, Peroxisome proliferator-activated receptor gamma (Homo sapiens) (UniProt P37231); experiment: Agonist activity at full length human flag-tagged PPARgamma1 […] expressed in rat Ac2F cells coexpressing PPRE-X3-TK after 6 hrs by one-glo luciferase reporter gene assay
T2 sequence (whole entry): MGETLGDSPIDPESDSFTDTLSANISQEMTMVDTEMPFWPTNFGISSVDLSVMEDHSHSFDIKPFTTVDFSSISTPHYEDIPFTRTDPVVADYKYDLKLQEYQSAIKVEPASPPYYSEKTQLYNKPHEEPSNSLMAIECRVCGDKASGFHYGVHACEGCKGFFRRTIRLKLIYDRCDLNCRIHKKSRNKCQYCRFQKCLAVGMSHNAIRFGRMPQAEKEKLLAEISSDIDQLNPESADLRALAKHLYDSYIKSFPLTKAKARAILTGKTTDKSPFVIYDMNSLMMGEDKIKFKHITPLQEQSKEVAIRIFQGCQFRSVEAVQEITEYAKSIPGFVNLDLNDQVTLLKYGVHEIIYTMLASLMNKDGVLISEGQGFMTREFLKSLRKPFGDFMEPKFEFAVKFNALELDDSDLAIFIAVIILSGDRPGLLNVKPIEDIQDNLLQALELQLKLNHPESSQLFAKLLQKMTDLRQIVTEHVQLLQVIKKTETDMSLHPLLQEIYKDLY
Outline: (§2)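 Rat Ac2F cells at 70–80% confluence transfected by Lipofectamine 2000 with PPRE-X3-TK-luc (1 μg/well) plus pFlag-PPAR-γ1 or pcDNA3 (0.1 μg/well), 4 h, then 10 h in complete medium. Compound (5, 10, 20 μM) or rosiglitazone 5 μM added for 6 h in serum-free medium; ONE-Glo luminescence as fold of control, n = 3.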

[4] = molecular target: T2, Peroxisome proliferator-activated receptor gamma (Homo sapiens); experiment: Agonist activity at full length human flag-tagged PPARgamma1 […] expressed in rat Ac2F cells coexpressing PPRE-X3-TK at 20 uM after 6 hrs by one-glo luciferase reporter gene assay relative to control; outline: as §2
[5] = molecular target: T1, Peroxisome proliferator-activated receptor gamma (Mus musculus); experiment: Agonist activity at PPARgamma in LPS-stimulated mouse RAW264.7 cells assessed as inhibition of NF-kappaB p65 phosphorylation pretreated with compound for 1 hr followed by LPS stimulation for 30 mins by Western blot assay
Outline: (§3)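 For the antagonist arm, GW9662 (10 μM) was added 1 h before. Phospho-p65 read by Western blot on 10% SDS-PAGE, β-actin reference; three independent experiments.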

[6] = molecular target: T1, Peroxisome proliferator-activated receptor gamma (Mus musculus); experiment: Agonist activity at PPARgamma in LPS-stimulated mouse RAW264.7 cells assessed as inhibition of NF-kappaB p65 phosphorylation at 30 uM pretreated with compound for 1 hr followed by LPS stimulation for 30 mins by Western blot assay relative to control; outline: as §3
[7] = molecular target: T1, Peroxisome proliferator-activated receptor gamma (Mus musculus); experiment: Agonist activity at PPARgamma in LPS-stimulated mouse RAW264.7 cells assessed as inhibition of NF-kappaB p65 phosphorylation at 30 uM pretreated with compound for 1 hr followed by LPS stimulation for 30 mins in presence of PPARgamma antagonist GW9662 by Western blot assay; outline: as §3
[8] = molecular target: T1, Peroxisome proliferator-activated receptor gamma (Mus musculus); experiment: Agonist activity at PPARgamma in LPS-stimulated mouse RAW264.7 cells assessed as inhibition of NF-kappaB signaling by measuring reduction in iNOS mRNA level pretreated with compound for 1 hr followed by LPS stimulation for 6 hrs by RT-PCR analysis
Outline: (§4)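 Trizol RNA, M-MLV cDNA, 27-cycle PCR, agarose gel with ethidium bromide stain; GAPDH as internal control. Three independent experiments.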

[9] = molecular target: T1, Peroxisome proliferator-activated receptor gamma (Mus musculus); experiment: Agonist activity at PPARgamma in LPS-stimulated mouse RAW264.7 cells assessed as inhibition of NF-kappaB signaling by measuring reduction in COX2 mRNA level pretreated with compound for 1 hr followed by LPS stimulation for 6 hrs by RT-PCR analysis; outline: as §4
[10] = molecular target: T1, Peroxisome proliferator-activated receptor gamma (Mus musculus); experiment: Agonist activity at PPARgamma in LPS-stimulated mouse RAW264.7 cells assessed as inhibition of NF-kappaB signaling by measuring reduction in TNFalpha mRNA level pretreated with compound for 1 hr followed by LPS stimulation for 6 hrs by RT-PCR analysis; outline: as §4
[11] = molecular target: T1, Peroxisome proliferator-activated receptor gamma (Mus musculus); experiment: Agonist activity at PPARgamma in LPS-stimulated mouse RAW264.7 cells assessed as inhibition of NF-kappaB signaling by measuring reduction in IL-1beta mRNA level pretreated with compound for 1 hr followed by LPS stimulation for 6 hrs by RT-PCR analysis; outline: as §4
[12] = molecular target: T1, Peroxisome proliferator-activated receptor gamma (Mus musculus); experiment: Agonist activity at PPARgamma in LPS-stimulated mouse RAW264.7 cells assessed as inhibition of NF-kappaB signaling by measuring reduction in IL-6 mRNA level pretreated with compound for 1 hr followed by LPS stimulation for 6 hrs by RT-PCR analysis; outline: as §4
[13] = molecular target: T1, Peroxisome proliferator-activated receptor gamma (Mus musculus); experiment: Agonist activity at PPARgamma in LPS-stimulated mouse RAW264.7 cells assessed as inhibition of NF-kappaB signaling by measuring reduction in iNOS mRNA level at 50 uM pretreated with compound for 1 hr followed by LPS stimulation for 6 hrs by RT-PCR analysis relative to control; outline: as §4
[14] = molecular target: T1, Peroxisome proliferator-activated receptor gamma (Mus musculus); experiment: Agonist activity at PPARgamma in LPS-stimulated mouse RAW264.7 cells assessed as inhibition of NF-kappaB signaling by measuring reduction in COX2 mRNA level at 50 uM pretreated with compound for 1 hr followed by LPS stimulation for 6 hrs by RT-PCR analysis relative to control; outline: as §4
[15] = molecular target: T1, Peroxisome proliferator-activated receptor gamma (Mus musculus); experiment: Agonist activity at PPARgamma in LPS-stimulated mouse RAW264.7 cells assessed as inhibition of NF-kappaB signaling by measuring reduction in TNFalpha mRNA level at 50 uM pretreated with compound for 1 hr followed by LPS stimulation for 6 hrs by RT-PCR analysis relative to control; outline: as §4
[16] = molecular target: T1, Peroxisome proliferator-activated receptor gamma (Mus musculus); experiment: Agonist activity at PPARgamma in LPS-stimulated mouse RAW264.7 cells assessed as inhibition of NF-kappaB signaling by measuring reduction in IL-1beta mRNA level at 50 uM pretreated with compound for 1 hr followed by LPS stimulation for 6 hrs by RT-PCR analysis relative to control; outline: as §4
[17] = molecular target: T1, Peroxisome proliferator-activated receptor gamma (Mus musculus); experiment: Agonist activity at PPARgamma in LPS-stimulated mouse RAW264.7 cells assessed as inhibition of NF-kappaB signaling by measuring reduction in IL-6 mRNA level at 50 uM pretreated with compound for 1 hr followed by LPS stimulation for 6 hrs by RT-PCR analysis relative to control; outline: as §4
[18] = molecular target: T1, Peroxisome proliferator-activated receptor gamma (Mus musculus); experiment: Agonist activity at PPARgamma in LPS-stimulated mouse RAW264.7 cells assessed as inhibition of NF-kappaB signaling by measuring reduction in iNOS protein level pretreated with compound for 1 hr followed by LPS stimulation measured after 24 hrs by Western blot analysis
[19] = molecular target: T1, Peroxisome proliferator-activated receptor gamma (Mus musculus); experiment: Agonist activity at PPARgamma in LPS-stimulated mouse RAW264.7 cells assessed as inhibition of NF-kappaB signaling by measuring reduction in COX2 protein level pretreated with compound for 1 hr followed by LPS stimulation measured after 24 hrs by Western blot analysis
[20] = molecular target: T1, Peroxisome proliferator-activated receptor gamma (Mus musculus); experiment: Agonist activity at PPARgamma in LPS-stimulated mouse RAW264.7 cells assessed as inhibition of NF-kappaB signaling by measuring reduction in NO production pretreated with compound for 1 hr followed by LPS stimulation measured after 24 hrs by Griess assay
Outline: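 Supernatant mixed 1:1 with Griess reagent, 20 min at 37 °C in the dark, A520; nitrite quantified against 0–100 μM sodium nitrite standards.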

[21] = molecular target: T1, Peroxisome proliferator-activated receptor gamma (Mus musculus); experiment: Agonist activity at PPARgamma in LPS-stimulated mouse RAW264.7 cells assessed as inhibition of NF-kappaB signaling by measuring reduction in IL-1beta production pretreated with compound for 1 hr followed by LPS stimulation measured after 24 hrs by ELISA
[22] = molecular target: T1, Peroxisome proliferator-activated receptor gamma (Mus musculus); experiment: Agonist activity at PPARgamma in LPS-stimulated mouse RAW264.7 cells assessed as inhibition of NF-kappaB signaling by measuring reduction in IL-6 production pretreated with compound for 1 hr followed by LPS stimulation measured after 24 hrs by ELISA
[23] = molecular target: T1, Peroxisome proliferator-activated receptor gamma (Mus musculus); experiment: Agonist activity at PPARgamma in LPS-stimulated mouse RAW264.7 cells assessed as inhibition of NF-kappaB signaling by measuring reduction in TNFalpha production pretreated with compound for 1 hr followed by LPS stimulation measured after 3 hrs by ELISA

With CN(CCOc1ccc(CC2SC(=O)NC2=O)cc1)c1ccccn1 (stereo not given) the fold change (FC) [1] was 2.3.
For COC(=O)CC/C(C)=C/CC/C(C)=C/Cc1cc(O)c(C)cc1O, the Activity [2] was “Non-Toxic”, the Activity (RAW264.7) was “Non-Toxic” and the Activity [3] was “Dose-dependent effect”. For the same compound, the fold change (FC) [4] was 3, the fold change (FC) [1] was 1.8 and the inhibition [5] was “Dose-dependent effect”. For the same compound, the fold change (FC) [6] was 2.8, the inhibition [7] was “inactive” and the inhibition [8] was “Dose-dependent effect”. For the same compound, the inhibition [9] was “Dose-dependent effect”, the inhibition [10] was “Dose-dependent effect” and the inhibition [11] was “Dose-dependent effect”. For the same compound, the inhibition [12] was “Dose-dependent effect”, the fold change (FC) [13] was 5 and the fold change (FC) [14] was 2. For the same compound, the fold change (FC) [15] was 2, the fold change (FC) [16] was 2.5 and the fold change (FC) [17] was 5. The inhibition [18] was “Dose-dependent effect”, the inhibition [19] was “Dose-dependent effect” and the inhibition [20] was “Dose-dependent effect”. The inhibition [21] was “Dose-dependent effect”, the inhibition [22] was “Dose-dependent effect” and the inhibition [23] was “Dose-dependent effect”.
